According to ChEMBL document CHEMBL2069227, “Cycloartane-type triterpenes from the leaves of Homonoia riparia with VEGF-induced angiogenesis inhibitory activity” (J Nat Prod, 2012):
Activity calls are given as the source filed them. The calls are words filed in the database; no cut-off is given here.

Key:
[1] = tested on: Rattus norvegicus; assay: Inhibition of VEGF-induced vascular permeability in intradermally dosed Sprague-Dawley rat assessed as reduction in extravasation of Evans blue dye by Miles assay; format: functional, organism-based
How it was run: (§1)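 Male Sprague–Dawley rats (250–300 g) were anesthetized and shaved, then re-anesthetized 2–3 days later and given 150 μL 1% Evans blue i.v. After 15 min, 15 μL was injected intradermally: VEGF (100 ng/mL), compound (1, 5 or 10 μg/mL) in PBS, or PBS alone. Skin was dissected after 1 h, dye eluted with formamide at 56 °C, and OD read at 620 nm. n = 3 at 10 μg/mL.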

[2] = tested on: HUVEC; assay: Toxicity in HUVECs at 25 uM; format: cell-based; conditions: human
[3] = tested on: HUVEC; assay: Toxicity in HUVECs at 12.5 uM; format: cell-based; conditions: human
[4] = tested on: HUVEC; assay: Inhibition of VEGF-induced angiogenesis in HUVECs assessed as reduction in capillary-like tube formation on matrigel at 25 uM incubated for 6 hrs by fluorescence microscopy; format: functional; conditions: Homo sapiens
How it was run: (§2)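 HUVECs were cultured to the supplier's standard protocol. 5 × 10^4 cells were plated on basement membrane extract in medium with VEGF (10 ng/mL), with or without compound, and incubated 6 h. Cells were stained with 2 μM Calcein AM in PBS for 30 min. Tubes were imaged by fluorescence microscopy and quantified by image analysis against untreated cultures. Means ± SD, n = 3.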

[5] = tested on: Rattus norvegicus; assay: Inhibition of VEGF-induced vascular permeability in intradermally dosed Sprague-Dawley rat assessed as reduction in extravasation of Evans blue dye at 10 ug/ml by Miles assay; format: functional; how it was run: as §1
[6] = tested on: HUVEC; assay: Inhibition of VEGF-induced angiogenesis in HUVECs assessed as reduction in capillary-like tube formation on matrigel at 12.5 uM incubated for 6 hrs by fluorescence microscopy; format: functional; conditions: Homo sapiens; how it was run: as §2

Structure (SMILES) | inhibition [1] | other results
C=C(CC[C@@H](C)[C@H]1CC[C@@]2(C)[C@@H]3[C@@H](O)[C@@H](O)[C@H]4C(C)(C)[C@@H](O)CC[C@@]45C[C@@]35CC[C@]12C)C(C)C | inactive | 
C=C(CC[C@@H](C)[C@H]1CC[C@@]2(C)[C@@H]3[C@@H](O)[C@@H](O)[C@H]4C(C)(C)[C@@H](O[C@@H]5OC[C@@H](O)[C@H](O)[C@H]5O)CC[C@@]45C[C@@]35CC[C@]12C)C(C)C (relative stereo) | inactive | 
C=C(CC[C@@H](C)[C@H]1[C@@H](O)C[C@@]2(C)[C@@H]3C[C@@H](O)[C@H]4C(C)(C)[C@@H](O)CC[C@@]45C[C@@]35CC[C@]12C)C(C)C (relative stereo) | inactive | 
C=C(CC[C@@H](C)[C@H]1[C@@H](O)C[C@@]2(C)[C@@H]3[C@@H](O)C[C@H]4C(C)(C)[C@@H](O[C@@H]5OC[C@@H](O)[C@H](O)[C@H]5O)CC[C@@]45C[C@@]35CC[C@]12C)C(C)C | Dose-dependent effect | 
C=C(CC[C@@H](C)[C@H]1[C@@H](O)C[C@@]2(C)[C@@H]3C[C@@H](O)[C@H]4C(C)(C)[C@@H](O[C@@H]5OC[C@@H](O)[C@H](O)[C@H]5O)CC[C@@]45C[C@@]35CC[C@]12C)C(C)C (relative stereo) | Dose-dependent effect | 
C=C(CC[C@@H](C)[C@H]1[C@@H](O)C[C@@]2(C)[C@@H]3[C@@H](O)[C@@H](O)[C@H]4C(C)(C)[C@@H](O[C@@H]5OC[C@@H](O)[C@H](O)[C@H]5O)CC[C@@]45C[C@@]35CC[C@]12C)C(C)C | Dose-dependent effect | Activity [2]: Non-toxic; Activity [3]: Non-toxic; inhibition at 25 µM [4]: 59.5%; inhibition (INH) [5]: 64%; inhibition at 12.5 µM [6]: 28.5%
